# Screening data (PubChem BioAssay)
# Shown are actives, neighbours in structure and some others; about 1.6% of the full set was active somewhere.
# TDP2 inh: human TDP2 enzyme inhibitors, primary screen, biochemical, epi absorbance, recombinant enzyme; T5PNP hydrolysis, p-nitrophenol absorbance 415 nm; AID 720702, 2013; 370,000 compounds, 0.34% hits; Tyrosyl-DNA phosphodiesterase 2 (Homo sapiens), O95551; inhibition, % at 12.8 µM;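 active means inhibition above the mean of all tested compounds plus 3 SD, set per campaign, cut at about 25% in these data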;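 further: 0% = DMSO with enzyme and 100% = buffer with substrate but no TDP2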
#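 Incubation: 2 h at 37 °C; Test system: recombinant human TDP2; Quantity: enzyme 120 nM; Read-out basis: percent inhibition; Medium: 50 mM Tris-HCl pH 7.5 with Mg2+, KCl, DTT, BSA; Repeats: single replicate; Compound: 12.8 µM single point, 1% DMSO; Signal: epi absorbance; Reagent: 5 mM T5PNP chromogenic substrate; Benchmarks: no-enzyme high, DMSO-plus-enzyme low.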
# CTSL1 counter: Fasciola hepatica cathepsin L1 inhibitors, primary screen, counter-screen for PFM18AAP inhibitor project, biochemical, QFRET, fluorogenic peptide substrate | inhibition, % at 5.96 µM | recombinant F. hepatica cathepsin L1, Z-Leu-Arg-MCA fluorescence | AID 1906, 2009 | 300,000 compounds, 0.49% hits;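 active means inhibition above the mean of all tested compounds plus 3 SD, set per screening campaign, cut at about 17% in these data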;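 further: 0% = plate median of test compound wells and 100% = 1 µM Z-Phe-Ala-diazomethylketone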
# HKDC1 inhibitor: HKDC1 hexokinase inhibitors, primary screen, biochemical, fluorescence, uHTS | Q2TB90 | recombinant HKDC1, G6PDH/diaphorase resazurin coupled fluorescence | inhibition, % at 20 µM | 340,000 compounds, 0.16% hits;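 active means inhibition above about 35% when tested at 20 µM, limit read from the data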;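 further: plate controls were DMSO wells with enzyme for no effect and DMSO wells lacking enzyme for full effect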
#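 Test system: HK5 enzyme. Quantity: 5 µg/mL HK5 final. Reagent: glucose and ATP substrates. Schedule: 90 min reaction incubation at room temperature, dark. Technique: resazurin-to-resorufin fluorescence via G6PDH and diaphorase coupling, 525/613 nm. Control set: DMSO wells with and without enzyme mix.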
# PAD4 FP inh: human PAD4 inhibitors, primary screen, biochemical, fluorescence polarization, 1536-well format | Protein-arginine deiminase type-4 (Homo sapiens), Q9UM07 | recombinant PAD4, RCA probe fluorescence polarization | AID 485272, 2010 | inhibition, % at 6.36 µM | 330,000 compounds, 0.41% hits;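 active means percent inhibition above a cutoff equal to the mean of all tested compounds plus 3 SD, cut at about 15% in these data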;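 further: 0% = PAD4 with RCA probe and DMSO and 100% = probe without PAD4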
# UCH37 inh: inhibitors of human UCH37 deubiquitinase, primary screen, biochemical, Ub-AMC cleavage, fluorescence; 330,000 compounds, 0.33% hits; inhibition, % (concentration not given with the values); purified proteasome/UCH37; AID 588478, 2011; Ubiquitin carboxyl-terminal hydrolase isozyme L5 (Homo sapiens), Q9Y5K5;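 active means mean inhibition over replicate wells above about 20%, limit read from the data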;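 further: 0% = compound-free wells with enzyme and 100% = wells lacking proteasome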
# Target sequence (Q9Y5K5 whole entry, looked up): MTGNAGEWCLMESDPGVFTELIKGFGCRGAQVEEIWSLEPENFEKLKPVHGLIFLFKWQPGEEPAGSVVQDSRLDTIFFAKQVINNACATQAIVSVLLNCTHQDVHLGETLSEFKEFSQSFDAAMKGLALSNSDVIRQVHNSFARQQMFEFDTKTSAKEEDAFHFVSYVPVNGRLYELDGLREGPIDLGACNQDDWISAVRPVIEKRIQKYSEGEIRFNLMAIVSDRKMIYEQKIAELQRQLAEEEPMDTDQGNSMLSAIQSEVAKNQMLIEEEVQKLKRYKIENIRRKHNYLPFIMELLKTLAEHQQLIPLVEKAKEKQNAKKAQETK
#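 Material: Human UCH37 enzyme supplied as purified proteasome complex | Schedule: 30 min preincubation with enzyme, 25 min cleavage at room temperature | Detection: AMC fluorescence 355/460 nm | Measure: % inhibition of Ub-AMC cleavage fluorescence | Controls: Wells without proteasome as full block, compound-free enzyme plus substrate as uninhibited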
# GSTO1 counter: inhibitors of recombinant GSTO1, primary screen, counter-screen for RBBP9 inhibitor project, biochemical, fluorescence polarization | Glutathione S-transferase omega-1 (Homo sapiens), P78417 | activity-based probe fluorescence polarization | inhibition, % at 5.96 µM | 300,000 compounds, 1.1% hits;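 active means inhibition above the campaign mean inhibition plus 3 SD, cut at about 35% in these data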;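 further: 0% = GSTO1-1 with DMSO and 100% = wells lacking GSTO1-1 enzyme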
# Target sequence (P78417 whole entry, looked up): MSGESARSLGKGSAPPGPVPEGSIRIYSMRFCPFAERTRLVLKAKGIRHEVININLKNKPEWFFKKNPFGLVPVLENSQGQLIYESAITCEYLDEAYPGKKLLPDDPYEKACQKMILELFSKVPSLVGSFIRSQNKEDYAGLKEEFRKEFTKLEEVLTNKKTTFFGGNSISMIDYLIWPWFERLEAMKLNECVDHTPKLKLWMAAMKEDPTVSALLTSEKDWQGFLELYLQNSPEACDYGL
# * hit, by the source's call; i = inactive; / = not tested or not shown.
SMILES,TDP2 inh,CTSL1 counter,HKDC1 inhibitor,PAD4 FP inh,UCH37 inh,GSTO1 counter
CC(C)c1nnc(NC(=O)c2nc(S(=O)(=O)Cc3ccc(F)cc3)ncc2Cl)s1,1.3,5.0,6.2,-3.9,/,0.7
COc1ccccc1N1CCN(/N=C/c2ccc(O)c(O)c2)CC1,-7.7,-1.4,10.0,-10.2,/,51.5*
S=c1[nH]nc(C2CCCCC2)n1N=Cc1ccc(Br)s1,/,/,/,/,0.3,/
COc1ccc2nc3cc(Cl)ccc3c(C#N)c2c1,-7.7,19.4*,-0.5,1.1,-13.1,-3.0
CC(CC(=O)Nc1cc(Cl)ccc1C)=NNC(N)=O,/,/,/,/,1.7,/
Cc1ccc(CN2CCN(C(=O)CCN3C(=O)c4ccccc4C3=O)CC2)cc1,5.0,1.0,-6.7,-0.3,20.2*,1.9
Cc1occc1C(=O)NN=C/C(Br)=C\c1ccccc1,/,/,/,/,2.0,/
CN=c1scc(C)n1/N=C/c1ccc(O)cc1,-5.6,3.4,1.7,1.6,/,1.1
Cn1c(SCC(=O)NN=C/C=C\c2ccco2)nc2ccccc21,/,/,/,/,10.1,/
O=C1COc2ccc(S(=O)(=O)NCc3ccccc3)cc2N1,1.0,1.0,-2.8,-9.3,0.6,35.6*
COC(=O)c1ccccc1NC(=O)c1cnn2c(C(F)F)cc(C3CC3)nc12,3.8,3.2,-3.9,-1.7,/,4.3
COc1ccc(OC)c(C=NNC(=O)Cc2nc3ccccc3[nH]2)c1,/,/,/,/,i,/
CC(=O)Nc1ccc(N(C(=O)Cn2nnc3ccccc32)C(C(=O)NC2CCCC2)c2ccc(O)c(O)c2)cc1 (centres undefined),-5.9,-1.1,-5.8,-1.9,0.8,42.7*
CCOc1cc(/C=C2\SC(=O)N(CC(=O)Nc3ccccc3F)C2=O)cc([N+](=O)[O-])c1O,-5.5,10.4,14.3,0.7,22.9*,18.2
COc1ccc(N=Cc2nc(-c3ccccc3)oc2OC(C)=O)cc1,-2.5,20.5*,5.7,1.9,2.7,12.5
Cc1cccc(N=Cc2[nH]c3ccc(Br)c(Cl)c3c2O)c1,28.8*,-3.5,7.0,3.8,9.2,15.1
O=C(COC(=O)c1ccc2c(c1)C(=O)N(Cc1ccncc1)C2=O)Nc1cccc2ccccc12,-5.0,18.6*,-3.4,0.7,2.5,10.8
COc1cc(C=NN2CCOCC2)ccc1OCc1ccccc1,/,/,/,/,3.0,/
CCC(=NNC(=O)c1ccc(Br)cc1)c1ccc(OCCN2CCOCC2)cc1,/,/,/,/,2.9,/
NS(=O)(=O)c1ccc(N=Nc2ccc(O)c3ncccc23)cc1,-18.9,5.9,-18.4,-11.8,5.3,32.8
Cc1ccc(C=Nn2cnc3sc4c(c3c2=O)CCCC4)o1,/,/,/,/,4.9,/
O=[N+]([O-])c1ccc(N=Nc2c(Cl)cc(O)cc2Cl)cc1,-14.5,0.7,10.9,15.7*,5.1,56.5*
COc1ccc(N2C(=O)C(C)(C)C2c2c(O)ccc3ccccc23)cc1 (centres undefined),0.8,16.9*,-0.2,-4.3,3.0,7.4
Clc1ccc2[nH]c3c(c2c1)CCc1cn[nH]c1-3,5.1,1.4,-4.6,-2.0,1.4,4.2
CC(C)(C)S(=O)(=O)N1C[C@H]2CC/C=C\C/C(c3ccccc3)=C\2[C@@H]1CCO,-1.5,/,-2.2,/,24.8*,/
SMILES,TDP2 inh,CTSL1 counter,HKDC1 inhibitor,PAD4 FP inh,UCH37 inh,GSTO1 counter
COc1cc(/C=C/c2[nH]c(=O)[nH]c(=O)c2[N+](=O)[O-])cc(OC)c1O,-49.5,/,12.6,/,14.8,/
N#CCCN(C(=O)CCl)c1cccc(Cl)c1,-0.3,1.7,6.1,3.3,0.4,86.8*
Fc1ccc(Nc2nc(NN=Cc3ccco3)nc(N3CCCCC3)n2)cc1,/,/,/,/,6.8,/
CCN(CC)C(=O)Cn1cc(C(=O)C(=O)N2CCN(c3ccccc3)CC2)c2ccccc21,-9.5,-7.4,-5.7,1.9,3.7,-1.4
N#Cc1c(NC(=O)c2ccccc2Cl)n(Cc2ccccc2)c2nc3ccccc3nc12,80.7*,2.4,8.5,-6.5,/,46.6*
COc1ccc(CNC(=O)Oc2ccccc2)cc1Cl,12.7,19.1*,8.0,-4.2,6.9,3.9
CCOC(=O)C1=C(C)OC(N)=C(C#N)C1c1cc(OC)c2c(c1)OCO2 (centres undefined),4.2,1.3,-2.1,5.6,-1.6,10.0
CCc1ccc(N2C(=O)CC(NNc3nc4ccccc4s3)C2=O)cc1 (centres undefined),1.9,6.6,-14.0,-11.7,/,37.6*
Cc1cc(Cl)n2c(nc3cc(F)c(F)cc32)c1C#N,7.0,/,33.8,/,-27.9,/
C=CCn1c(O)c(C2=c3ccccc3=NC2=O)sc1=Nc1nccs1,/,/,/,/,9.8,/
OC(CN1CCN(c2ccccc2)CC1)c1c[nH]c2ccccc12 (centres undefined),7.3,-0.5,-4.8,-7.0,23.8*,0.7
O=C(CCC(=O)NN=Cc1ccco1)NN=Cc1ccco1,/,/,/,/,2.3,/
Cc1cc(/C=C\c2ccc3cc(N(C)C)ccc3[n+]2C)c(C)n1-c1ccccc1,/,7.5,36.7*,-100.6,9.1,-53.9
CCC(C)C(NC(=O)c1ccccc1NC(=O)c1ccc(OC)cc1)C(=O)NCc1ccco1 (centres undefined),2.9,45.4*,-0.3,1.1,-18.7,-1.0
O=S(=O)(NCCc1ccccc1F)c1cccc(S(=O)(=O)N2CCOCC2)c1,6.2,-4.3,17.3,4.7,-1.1,42.8*
O=C(O)c1ccc2[nH]c3c(c2c1)CCCC3,-7.6,/,-5.0,/,21.0*,/
Oc1cccc(C=NNc2cc(N3CCCC3)nc(N3CCCC3)n2)c1,/,/,/,/,-1.3,/
Oc1ccc(C=Nn2c(COc3ccccc3)n[nH]c2=S)c(O)c1,/,/,/,/,2.4,/
CCOc1ccc(N=Nc2c(=O)[nH]n3c(C)cc(C)nc23)cc1,6.0,-5.2,12.7,-32.6,24.6*,11.0
CCCCCCN1C=CC(=C/C=C(\C#N)C(=O)OCC)C=C1,-6.8,9.9,-4.3,-8.6,21.0*,-0.9
COc1cc(C=NNc2nc3ccccc3s2)cc([N+](=O)[O-])c1O,/,/,/,/,21.9*,/
O=C(NN=Cc1cccc(O)c1)NC1CCCCC1,/,/,/,/,1.2,/
COc1ccccc1N1CCN(N=Cc2cc(OC)c(OC(C)=O)c(OC)c2)CC1,/,/,/,/,-0.7,/
CSc1nc2ccsc2c(=O)n1-c1ccccc1,-6.8,18.0*,1.7,-6.6,0.9,9.1
